Measurements from ChEMBL document CHEMBL1811793, “Induced production of N-formyl alkaloids from Aspergillus fumigatus by co-culture with Streptomyces peucetius” (J Nat Prod, 2011).
pIC50: −log10 of the molar value. Active and inactive are the calls of the source. The rule behind the calls is not given here.

Key:
Malme-3M = test: Cytotoxicity against human MALME-3M cells; type: functional, cell-based
In short: (§1)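 Run within the NCI-60 human tumour cell line screen panel.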

ACHN = test: Cytotoxicity against human ACHN cells; type: functional, cell-based; in short: as §1
SF-295 = test: Cytotoxicity against human SF295 cells; type: functional, cell-based; in short: as §1
UACC-62 = test: Cytotoxicity against human UACC62 cells; type: functional, cell-based; in short: as §1
HOP-92 = test: Cytotoxicity against human HOP92 cells; type: functional, cell-based; in short: as §1
SK-MEL-28 = test: Cytotoxicity against human SK-MEL-28 cells; type: functional, cell-based; in short: as §1
A498 = test: Cytotoxicity against human A498 cells; type: functional, cell-based; in short: as §1
SK-OV-3 = test: Cytotoxicity against human SKOV3 cells; type: functional, cell-based; in short: as §1
SK-MEL-5 = test: Cytotoxicity against human SK-MEL-5 cells; type: functional, cell-based; in short: as §1
MOLT-4 = test: Cytotoxicity against human MOLT4 cells; type: functional, cell-based; in short: as §1
NCI-H460 = test: Cytotoxicity against human NCI-H460 cells; type: functional, cell-based; in short: as §1
U-251 = test: Cytotoxicity against human U251 cells; type: functional, cell-based; in short: as §1
[1] = tested on: Burkholderia thailandensis; test: Antimicrobial activity against Burkholderia thailandensis at 50 ug/disk by Kirby-Bauer disk diffusion assay; type: functional
Staphylococcus aureus = test: Antimicrobial activity against Staphylococcus aureus at 50 ug/disk by Kirby-Bauer disk diffusion assay; type: functional, organism-based
Fusarium incarnatum = test: Antimicrobial activity against Fusarium pallidoroseum at 50 ug/disk by Kirby-Bauer disk diffusion assay; type: functional, organism-based
Escherichia coli = test: Antimicrobial activity against Escherichia coli at 50 ug/disk by Kirby-Bauer disk diffusion assay; type: functional, organism-based
Candida albicans = test: Antimicrobial activity against Candida albicans at 50 ug/disk by Kirby-Bauer disk diffusion assay; type: functional, organism-based

| SMILES | Activity (Malme-3M) | Activity (ACHN) | Activity (SF-295) | Activity (UACC-62) | Activity (HOP-92) | Activity (SK-MEL-28) | Activity (A498) | Activity (SK-OV-3) | Activity (SK-MEL-5) | Activity (MOLT-4) | Activity (NCI-H460) | Activity (U-251) | pIC50 (Malme-3M) | pIC50 (ACHN) | pIC50 (SF-295) | pIC50 (UACC-62) | pIC50 (HOP-92) | pIC50 (SK-MEL-28) | pIC50 (A498) | pIC50 (SK-OV-3) | further results |
| --- | --- | --- | --- | --- | --- | --- | --- | --- | --- | --- | --- | --- | --- | --- | --- | --- | --- | --- | --- | --- | --- |
| [C-]#[N+]C(=C\c1ccc(OC)cc1)/C(=C/c1ccc(OC)cc1)[N+]#[C-] | inactive | inactive | inactive | inactive | inactive | inactive | inactive | inactive | inactive | inactive | inactive | inactive |  |  |  |  |  |  |  |  |  |
| COc1ccc(/C=C(NC=O)/C(=C/c2ccc(OC)cc2)NC=O)cc1 |  |  |  |  |  |  |  |  |  |  |  |  | 6.19 | < 5.60 | 6.15 | 6.12 | 6.05 | 6.01 | 6.07 | 6.08 | pIC50 (SK-MEL-5): 6.09; pIC50 (MOLT-4): < 5.60; pIC50 (NCI-H460): 5.95; pIC50 (U-251): 6.04 |
| [C-]#[N+]C(=C\c1ccc(OC)cc1)/C(=C/c1ccc(OS(=O)(=O)O)cc1)[N+]#[C-] | inactive | inactive | inactive | inactive | inactive | inactive | inactive | inactive | inactive | inactive | inactive | inactive |  |  |  |  |  |  |  |  | Activity [1]: inactive; Activity (Staphylococcus aureus): inactive; Activity (Fusarium incarnatum): inactive; Activity (Escherichia coli): inactive; Activity (Candida albicans): inactive |
| COc1ccc(/C=C(NC=O)/C(=C/c2ccc(OS(=O)(=O)O)cc2)NC=O)cc1 | inactive | inactive | inactive | inactive | inactive | inactive | inactive | inactive | inactive | inactive | inactive | inactive |  |  |  |  |  |  |  |  | Activity [1]: inactive; Activity (Staphylococcus aureus): inactive; Activity (Fusarium incarnatum): inactive; Activity (Escherichia coli): inactive; Activity (Candida albicans): inactive |
| COc1ccc(/C=C(NC=O)/C(=C/c2ccc(O)cc2)NC=O)cc1 |  |  |  |  |  |  |  |  |  |  |  |  | < 5.60 | 5.86 | < 5.60 | < 5.60 | < 5.60 | 5.69 | 5.76 | 5.67 | pIC50 (SK-MEL-5): < 5.60; pIC50 (MOLT-4): 5.74; pIC50 (NCI-H460): 5.74; pIC50 (U-251): < 5.60 |
| [C-]#[N+]C(=C\c1ccc(O)cc1)/C(=C/c1ccc(OC)cc1)[N+]#[C-] | inactive | inactive | inactive | inactive | inactive | inactive | inactive | inactive | inactive | inactive | inactive | inactive |  |  |  |  |  |  |  |  |  |
